Laboratory results as given in ChEMBL document CHEMBL5223178, “Macrocyclic Retinoic Acid Receptor-Related Orphan Receptor C2 Inverse Agonists” (ACS Med Chem Lett, 2023).

Legend:
[1] = Clearance in human liver microsomes; type: ADME, Microsome; conditions: read-out: CLH
[2] = Inhibition of IL-17A production in human Th17 cells incubated for 6 days […]; type: functional, cell-based; conditions: Th17, 144 h
Method in brief: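 Inhibition of IL-17A production by human primary Th17 cells. Values are means of two or more independent assays.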

[3] = Lipophilicity, log D of the compound at pH 7.4 by reverse phase HPLC; type: physicochemical; conditions: buffer
Method in brief: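 LogD at pH 7.4 determined by reverse-phase HPLC. Values are means of two or more independent assays.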

[4] = molecular target: Voltage-gated inwardly rectifying potassium channel KCNH2 (Homo sapiens, UniProt Q12809); experiment: Displacement of [3H]-dofetilide from human ERG; type: toxicity
Method in brief: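 Binding assay measuring displacement of [3H]dofetilide. Values are means of two or more independent assays.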

[5] = Passive apparent permeability in MDCKII-LE cells; type: ADME, cell-based, Canis lupus familiaris; conditions: dog, MDCK
Method in brief: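 Passive permeability measured across RRCK (MDCKII-LE) cell monolayers. Values are means of two or more independent assays.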

[6] = Inverse agonist activity at 6His-tagged RORC2 LBD (unknown origin) expressed in Escherichia coli assessed as inhibition of biotinylated SRC1-2 derived CPSSHSSLTERHKILHRLLQEGSPS-NH2 containing LXXLL coactivator peptide incubated for 3 hrs by TR-FRET assay; parameters: species or system Homo sapiens
Method in brief: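 TR-FRET cofactor recruitment measuring displacement of SRC1-2 coactivator peptide binding to histidine-tagged RORC2 ligand-binding domain. Values are means of two or more independent assays.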

Homo sapiens [7] = experiment: Ex vivo drug penetration in human abdominal skin applied topically using flow-through diffusion cell assessed as compound concentration in skin epidermis measured upto 24 hrs by LC-MS/MS based in vitro skin penetration assay; type: functional; conditions: Abdomen skin
Method in brief: (§1)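 Ex vivo human skin dosed topically with a 2.75% (w/w) formulation in 30% ethanol, 30% PEG400, 20% diethylene glycol monoethyl ether and 20% glycerin (w/w). Cumulative amount in receptor solution (ng/cm2) was followed over 24 h. At 24 h, excess surface compound was removed, and epidermis and dermis were separated and homogenized to measure concentration (μg/g). Results are means with SEM.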

[8] = molecular target: T1, Nuclear receptor ROR-alpha (Homo sapiens, UniProt P35398); experiment: Inverse agonist activity at 6His-tagged RORA LBD (unknown origin) expressed in Escherichia coli assessed as inhibition of biotinylated SRC1-2 derived CPSSHSSLTERHKILHRLLQEGSPS-NH2 containing LXXLL coactivator peptide incubated for 3 hrs by TR-FRET assay
T1 sequence (P35398 whole entry): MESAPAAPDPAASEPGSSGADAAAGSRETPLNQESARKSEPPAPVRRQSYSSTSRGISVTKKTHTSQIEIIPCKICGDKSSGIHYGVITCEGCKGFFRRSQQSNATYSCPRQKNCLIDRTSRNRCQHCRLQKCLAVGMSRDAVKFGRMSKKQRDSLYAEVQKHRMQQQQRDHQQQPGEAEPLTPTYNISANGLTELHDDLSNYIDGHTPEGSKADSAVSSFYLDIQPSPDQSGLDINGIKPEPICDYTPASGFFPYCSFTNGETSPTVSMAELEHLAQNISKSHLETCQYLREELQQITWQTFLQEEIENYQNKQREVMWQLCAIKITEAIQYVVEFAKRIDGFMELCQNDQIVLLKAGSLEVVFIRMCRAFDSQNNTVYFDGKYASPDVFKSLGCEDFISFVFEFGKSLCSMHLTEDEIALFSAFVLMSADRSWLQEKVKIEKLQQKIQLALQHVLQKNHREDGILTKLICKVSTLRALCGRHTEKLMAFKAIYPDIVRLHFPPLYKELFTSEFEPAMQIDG

Homo sapiens [9] = experiment: Ex vivo drug penetration in human abdominal skin applied topically using flow-through diffusion cell assessed as compound flux through skin measured upto 24 hrs by LC-MS/MS based in vitro skin penetration assay; type: functional; conditions: Abdomen skin; method in brief: as §1
PXR (NR1I2) = molecular target: T2, PXR (NR1I2) (Homo sapiens, UniProt O75469); experiment: Agonist activity at PXR in human HeLa cells assessed as increase in NR activity at 10 uM relative to control; type: cell-based; conditions: read-out: Activity
T2 sequence (O75469 whole entry): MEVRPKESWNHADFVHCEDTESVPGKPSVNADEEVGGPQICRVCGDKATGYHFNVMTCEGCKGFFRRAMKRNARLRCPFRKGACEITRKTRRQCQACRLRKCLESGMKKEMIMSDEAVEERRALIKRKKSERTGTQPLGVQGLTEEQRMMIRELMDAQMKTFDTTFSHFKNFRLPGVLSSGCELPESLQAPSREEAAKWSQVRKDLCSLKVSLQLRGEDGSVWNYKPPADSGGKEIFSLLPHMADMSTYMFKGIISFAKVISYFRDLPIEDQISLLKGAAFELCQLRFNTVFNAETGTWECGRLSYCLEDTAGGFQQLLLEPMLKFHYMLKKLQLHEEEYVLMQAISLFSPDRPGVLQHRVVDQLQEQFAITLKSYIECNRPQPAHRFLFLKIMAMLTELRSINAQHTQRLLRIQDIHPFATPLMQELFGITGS
Method in brief: (§2)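 Multiplexed trans-FACTORIAL profiling: cells transfected with ligand-binding-domain chimeric constructs of 48 nuclear receptors fused to GAL4 DNA. Reporter RNA levels were measured. Compound was tested at 1 and 10 μM. Readout was fold change versus control, with a 20% change as the threshold for antagonist (reduction) or agonist (increase) effect.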

[10] = molecular target: T3, Nuclear receptor ROR-beta (Homo sapiens, UniProt Q92753); experiment: Inverse agonist activity at 6His-tagged RORB LBD (unknown origin) expressed in Escherichia coli assessed as inhibition of biotinylated SRC1-2 derived CPSSHSSLTERHKILHRLLQEGSPS-NH2 containing LXXLL coactivator peptide incubated for 3 hrs by TR-FRET assay
T3 sequence (Q92753 whole entry): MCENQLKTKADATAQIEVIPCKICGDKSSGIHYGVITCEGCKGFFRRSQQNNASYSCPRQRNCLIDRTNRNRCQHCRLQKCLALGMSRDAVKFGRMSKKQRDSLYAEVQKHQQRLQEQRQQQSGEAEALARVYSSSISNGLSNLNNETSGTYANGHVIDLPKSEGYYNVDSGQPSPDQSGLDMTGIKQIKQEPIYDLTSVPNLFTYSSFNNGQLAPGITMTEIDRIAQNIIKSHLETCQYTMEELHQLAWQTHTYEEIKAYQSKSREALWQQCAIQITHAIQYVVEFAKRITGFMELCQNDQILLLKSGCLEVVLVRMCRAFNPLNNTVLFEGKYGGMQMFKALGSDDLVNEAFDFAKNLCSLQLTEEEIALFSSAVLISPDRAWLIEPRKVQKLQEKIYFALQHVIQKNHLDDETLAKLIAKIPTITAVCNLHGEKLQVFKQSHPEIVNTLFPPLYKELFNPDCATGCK

Homo sapiens [11] = experiment: Ex vivo drug penetration in human abdominal skin applied topically using flow-through diffusion cell assessed as compound concentration in dermis layers measured upto 24 hrs by LC-MS/MS based in vitro skin penetration assay; type: functional, Abdomen skin; method in brief: as §1
HeLa = experiment: Antagonist activity at RORC2 in human HeLa cells assessed as reduction in NR activity at 1 to 10 uM relative to control; type: cell-based; parameters: scale not given: the % may be the effect or the level left; conditions: dose 1-10 µM; method in brief: as §2

Voltage-gated inwardly rectifying potassium channel KCNH2, sequence (Q12809 whole entry): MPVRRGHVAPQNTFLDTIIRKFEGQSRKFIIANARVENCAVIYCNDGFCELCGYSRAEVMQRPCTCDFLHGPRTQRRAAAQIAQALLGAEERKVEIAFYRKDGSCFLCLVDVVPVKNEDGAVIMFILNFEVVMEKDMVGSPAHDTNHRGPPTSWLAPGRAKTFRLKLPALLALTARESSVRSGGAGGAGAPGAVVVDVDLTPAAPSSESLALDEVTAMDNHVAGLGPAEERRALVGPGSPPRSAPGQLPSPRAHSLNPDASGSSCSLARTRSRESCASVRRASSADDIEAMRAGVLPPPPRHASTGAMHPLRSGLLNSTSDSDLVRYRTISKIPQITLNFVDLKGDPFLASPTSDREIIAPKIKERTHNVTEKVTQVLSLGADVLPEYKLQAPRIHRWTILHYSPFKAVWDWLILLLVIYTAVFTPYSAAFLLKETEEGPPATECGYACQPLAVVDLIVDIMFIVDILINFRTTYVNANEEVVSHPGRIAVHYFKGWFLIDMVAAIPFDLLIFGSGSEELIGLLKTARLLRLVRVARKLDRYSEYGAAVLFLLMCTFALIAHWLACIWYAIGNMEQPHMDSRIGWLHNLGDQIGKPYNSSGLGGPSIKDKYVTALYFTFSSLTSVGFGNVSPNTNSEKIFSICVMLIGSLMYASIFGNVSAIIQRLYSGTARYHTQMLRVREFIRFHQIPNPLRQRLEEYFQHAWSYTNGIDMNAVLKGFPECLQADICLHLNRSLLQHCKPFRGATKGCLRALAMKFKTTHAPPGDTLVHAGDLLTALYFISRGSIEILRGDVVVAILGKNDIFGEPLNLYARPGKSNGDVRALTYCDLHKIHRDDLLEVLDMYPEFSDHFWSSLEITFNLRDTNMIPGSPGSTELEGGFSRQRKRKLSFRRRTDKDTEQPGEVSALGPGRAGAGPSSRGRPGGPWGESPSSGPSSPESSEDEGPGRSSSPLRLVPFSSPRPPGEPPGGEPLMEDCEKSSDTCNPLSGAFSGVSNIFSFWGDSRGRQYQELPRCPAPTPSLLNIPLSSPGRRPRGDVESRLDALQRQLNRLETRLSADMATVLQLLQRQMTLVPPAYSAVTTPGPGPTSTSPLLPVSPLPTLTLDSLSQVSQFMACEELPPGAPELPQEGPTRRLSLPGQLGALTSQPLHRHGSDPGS

Row | SMILES | microsomal CLint [1] [µL/min/mg] | IC50 [2] [nM] | chromatographic logD [3] | Ki [4] [nM] | Papp [5] [×10⁻⁶ cm/s] | IC50 [6] [nM] | Drug uptake (Homo sapiens [7]) [µg/g] | IC50 [8] [nM] | Drug uptake (Homo sapiens [9]) [ng/cm2/h] | activity at 10 µM (PXR (NR1I2)) [%] | IC50 [10] [nM] | Activity (Homo sapiens [11]) [µg/g] | Activity (HeLa) [%]
1 | Cc1c2cc(C#N)cc1NS(=O)(=O)CCCCC[C@H]1CN(CCN1C(=O)C(C)C)C2 | 130 | 65 | 2.9 | 17000 | 22 | 27 |  |  |  |  |  |  | 
2 | Cc1c2cc(F)cc1NS(=O)(=O)CCCOCC1CN(CCN1C(=O)CC1CC1)C2 (stereo not drawn) | 55 | 110 | 2.1 |  |  | 120 |  |  |  |  |  |  | 
3 | Cc1c2cccc1NS(=O)(=O)CCCCC[C@H]1CN(CCN1C(=O)C(C)C)C2 | 223 | 28 | 3.4 | 37000 | 24 | 9.3 | 92.7 | > 25000 | 28.1 | > 20 | > 25000 | 18.3 | > 20
4 | Cc1c2cc(F)cc1NS(=O)(=O)N(C)CCCCC1CN(CCN1C(=O)CC1CC1)C2 (stereo not drawn) | > 320 | 26 | 3.5 |  | 21 | 14 |  |  |  |  |  |  | 
5 | Cc1c(CN2CCN(C(=O)CC3CC3)[C@@H](C)C2)cc(F)cc1NS(=O)(=O)c1ccc(F)cc1 | 53 | 141 | 4.7 | 1800 | 4.5 | 12 |  |  |  |  |  |  | 
6 | Cc1c2cc(F)cc1NS(=O)(=O)CCCCC1CN(CCN1C(=O)CC1CC1)C2 (stereo not drawn) | 71 | 2600 | 3.3 |  | 24.7 | 620 |  |  |  |  |  |  | 
7 | Cc1c2cc(F)cc1NS(=O)(=O)NCCCCC1CN(CCN1C(=O)CC1CC1)C2 (stereo not drawn) | 160 | 170 | 2.9 |  | 18.4 | 150 |  |  |  |  |  |  | 
8 | Cc1c2cc(F)cc1NS(=O)(=O)CCCCCC1CN(CCN1C(=O)CC1CC1)C2 (stereo not drawn) | 260 | 55 | 3.2 |  | 12.4 | 69 |  |  |  |  |  |  | 
9 | Cc1c2cc(F)cc1NS(=O)(=O)CCCCC[C@H]1CN(CCN1C(=O)C(C)C)C2 | 205 | 87 | 3.8 | 19000 | 19 | 5.2 |  |  |  |  |  |  | 
10 | Cc1c(CN2CCN(C(=O)C3CCCC3)[C@@H](C)C2)cc(F)cc1NC(=O)c1cccc(C#N)c1 | 239 | 16 | 4.5 | 3600 | 6.5 | 5.4 |  |  |  |  |  |  | 
11 | O=C(CC1CC1)N1CCN2Cc3cc(F)cc(c3)NS(=O)(=O)CCCCCC1C2 (stereo not drawn) | 80 | > 10000 | 3.6 |  | 11.7 | 2400 |  |  |  |  |  |  | 
12 | Cc1c2cc(Cl)cc1NS(=O)(=O)CCCCC[C@H]1CN(CCN1C(=O)C(C)C)C2 | 200 | 2.2 | 4.3 | 11000 | 17 | 2.4 |  |  |  |  |  |  | 
13 | Cc1c(CN2CCN(C(=O)C3CCCC3)[C@@H](C)C2)cc(F)cc1NS(=O)(=O)c1ccc(F)cc1 | 68 | 6.5 | 5.3 | 4000 | 1.3 | 2.1 |  |  |  |  |  |  | 
